An excerpt weighted towards active compounds, which were near 1.8% of everything screened.
PABP polyA inh = PABP-poly(A) binding inhibition | P11940 | PABP-poly(A) RNA binding, fluorescence polarization | calls only at 35 µM | 290,000 tested, 1% active;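 note: calls also rest on retests at 20 µM and on dose response follow-up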
PABP1 MLLE inh = inhibitors of microRNA-mediated deadenylation, human PABP1 MLLE binding. 360,000 tested, 0.36% active. AID 588489. inhibition, % at 20 µM. P11940. GST-MLLE / FITC-PAM2 fluorescence polarization; in the data active = inhibition above about 35%, passing the limit was not always enough;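 note: plate controls were DMSO wells with GST-MLLE for no effect and wells lacking GST-MLLE protein for full effect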
SUMO HTRF inh = inhibitors of human SUMOylation (UBC9); inhibition, % at 35 µM; AID 2006; P63279; HTRF SUMOylation assay, SAE1/SAE2 + UBC9, in vitro; 290,000 tested, 0.36% active; in the data active = inhibition above about 50%, passing the limit was not always enough; inconclusive = no clear call, values can overlap the other calls
Target sequence (P63279 whole entry, looked up): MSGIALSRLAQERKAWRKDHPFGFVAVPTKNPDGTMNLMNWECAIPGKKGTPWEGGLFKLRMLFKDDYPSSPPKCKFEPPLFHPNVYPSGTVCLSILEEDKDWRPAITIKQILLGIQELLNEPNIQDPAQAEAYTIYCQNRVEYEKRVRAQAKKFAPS
eIF4H FP inh = inhibitors of RNA binding by human eIF4H; Q15056; eIF4H fluorescence polarization binding assay; inhibition, % at 35 µM; 290,000 tested, 0.94% active; AID 2012;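 note: calls also rest on retests at 20 µM and on dose response follow-up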
core dimer inh = HCV core protein dimerization inhibition; TR-FRET GST/Flag-core106 dimerization, 1536-well; inhibition, % at 5 µM; 300,000 tested, 0.33% active;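 active = inhibition above the mean of all tested compounds plus 3 SD, set per screening campaign, cut at about 45% in these data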
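Assay system – GST-tagged and Flag-tagged HCV core protein residues 1-106 · Quantity – core106 proteins, GST 13.5 nM and Flag 17 nM · Benchmarks – unlabelled core106 and no-GST-core106 wells · Read-out basis – percent inhibition of core106 dimerization signal · Detection – time-resolved FRET, ex 340 nm, em 617 and 671 nm · Schedule – 4 h at 22.5 °C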
eIF4E-4G inh = inhibitors of eIF4E and eIF4G interaction in translation initiation | inhibition, % at 21.7 µM | 220,000 tested, 0.37% active | AID 782 | TR-FRET eIF4E-eIF4GI(517-606) binding, 2 h | P63073+Q04637;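 active = inhibition above about 30%, limit read from the data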;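 note: 0% = full FRET control wells and 100% = background wells lacking eIF4GI fragment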
* = called active by the depositor; i = inactive; u = inconclusive; x = not tested or not shown; + = active, no number; [ ] = remark or other dose. Unless noted, the rule behind the calls is not given here.

SMILES	PABP polyA inh	PABP1 MLLE inh	SUMO HTRF inh	eIF4H FP inh	core dimer inh	eIF4E-4G inh
CCOC(=O)N/N=C/C=C/c1ccccc1[N+](=O)[O-]	i	-13	-13	11	-15	-1
CCCS(=O)(=O)NC(=O)C1(C)CCN(C(=O)c2cccnc2Oc2ccccc2)C1 (stereo not drawn)	x	-4	x	x	x	x
N#CC1(NC(=O)CSc2n[nH]c(-c3ccccc3)n2)CCCCC1	x	-4	x	x	-2	x
COc1ccc(Sc2nnc(Cc3ccccc3)c3ccccc23)cc1	i	40*	-1	-11	6	-4
O=[N+]([O-])c1ccc(N2CCOCC2)cc1SCc1ccco1	+	5	15	86*	3	-1
COCCn1c(C)cc(C(=O)CSc2nc3ccccc3c(=O)[nH]2)c1C	i	19	21	11	7	0
CC1=NN(c2ccc(Cl)c(C(=O)O)c2)C(=O)C1	i	12	90*	9	11	8
CCCC(=O)Nc1nnc(-c2ccco2)s1	i	11	-2	24	2	13
COc1ccc(Cc2nnc(NC(=O)Nc3ccccc3)s2)cc1OC	i	4	13	4	12	x
Cc1ccc(CSC2=Nc3ccccc3C3=NC(CC(=O)NCc4ccco4)C(=O)N23)cc1 (stereo not drawn)	+	-8	20	51*	64*	5
CCOc1ccc(S(=O)(=O)Nc2cc(SCC(=O)O)c(O)c3ccccc23)cc1	i	34	75*	-5	x	x
Cc1ccc(S(=O)(=O)N2CCOCC2)cc1NC(=O)CSCc1c(C)noc1C	x	-32	x	x	x	x
COC(=O)c1c(NC(=O)c2cccc([N+](=O)[O-])c2)sc(C(N)=O)c1C	+	5	14	63*	16	0
O=C(Oc1ccc2ccc(=O)oc2c1)c1ccco1	i	0	34	0	0	x
O=C(Nc1ccc(Cl)c([N+](=O)[O-])c1)c1ccncc1	i	-11	-1	3	5	4
CN1C(=O)C(C)(C)c2cc(S(=O)(=O)NCc3ccc(C(=O)NCc4ccco4)cc3)ccc21	i	0	0	-11	-2	x
Cc1ccc(-c2nn(-c3ccc(F)cc3)cc2C(=O)NCCCN2CCCC2=O)cc1	x	-1	x	x	x	x
COc1cccc(NC(=S)Nc2cc(C)cc(C)n2)c1	i	45*	15	-4	86*	-4
COc1ccc(OC)c(S(=O)(=O)N2CCCCC2C(=O)N2CCN(c3ccccn3)CC2)c1 (stereo not drawn)	i	38*	9	5	-2	-1
COc1ccc2c(c1OC)C(=O)N1C2SC[C@H]1C(=O)NC1CCCC1 (stereo partly drawn)	i	41*	20	-11	5	x
Cc1cc(N)ccc1N1CCCC1	u	7	41	u	-1	45*[fluorescence artefact?]
CCN(CC)c1nc2ccccc2nc1C(C#N)C(=O)NCCCOC (stereo not drawn)	i	-18	18	21	2	6
O=C(C1=NN(c2ccccc2)C2C(=O)N(c3cccc(Cl)c3)C(=O)C12)c1ccccc1 (stereo not drawn)	+	7	8	u	6	10
Oc1ccc(-c2[nH]ncc2-c2cccc3cccnc23)c(O)c1	i	-1	0	-4	-5	92*
COc1cc(OC)c(NC(=O)CN(C)S(=O)(=O)c2ccc(-c3ccc(=O)[nH]n3)s2)cc1Cl	i	-12	28	5	53*	x
SMILES	PABP polyA inh	PABP1 MLLE inh	SUMO HTRF inh	eIF4H FP inh	core dimer inh	eIF4E-4G inh
COc1ccc(C2C(C(=O)c3ccco3)=C(O)C(=O)N2c2nnc(C)s2)cc1OC (stereo not drawn)	u	44*	20	u	4	x
COc1ccc2[nH]c3c(C)c4ccncc4c(C)c3c2c1	i	-13	18	29	-30	33*
O=C(NCc1ccco1)C(c1ccco1)N(C(=O)Cn1nnc2ccccc21)c1ccc2c(c1)CCC2 (stereo not drawn)	x	-1	x	x	50*	x
COc1ccccc1Nc1nc(N)nc(CN2CCN(Cc3ccccc3)CC2)n1	i	9	7	4	-5	-5
COc1ccc(CCNC(=O)CSc2nnc(-c3ccco3)c(-c3ccco3)n2)cc1OC	+	x	38	84*	8	x
Cc1cc(C)nc(N/N=C/c2cc3c(cc2[N+](=O)[O-])OCO3)n1	+	8	-8	55*	-10	-2
O=C1c2cccc3c([N+](=O)[O-])ccc(c23)C(=O)N1O	u	26	-14	u	-44	x
O=C(NC(=S)NCCO)c1cn(-c2ccccc2)nc1-c1ccccc1	i	50*	0	-4	0	-1
CN(C(=O)COC(=O)c1cn(-c2ccccc2)nc1-c1ccccc1)C1CCS(=O)(=O)C1 (stereo not drawn)	u	9	25	+	2	0
CCN(CC)c1ccc2cc(C(=O)Nc3ccc(-n4cnnn4)c(OC)c3)c(=O)oc2c1	+	x	-35	76*	x	x
COc1ccc(C)c2sc(=NC(=O)c3ccccc3)n(C)c12	i	-9	3	-2	1	3
Cc1cccc(NC(=O)CSc2nnc(-c3ccco3)c(-c3ccco3)n2)c1C	+	33	36	91*	11	20
CC(=O)N(C1=C(Cl)C(=O)c2ccccc2C1=O)C1CCCCC1	i	26	71*	-3	-1	2
Cc1c(C(=O)NCc2ccco2)cccc1[N+](=O)[O-]	i	-1	2	10	0	-4
CSc1ncccc1C(=O)OCC(=O)Nc1ccc2c(c1)CCC2	x	-1	x	x	x	x
CCOC(CNC(=O)c1cccn2c(=O)c3c(C)c(C)sc3nc12)OCC	i	9	14	3	-1	x
CSc1ccc(C(O)c2ncc(-c3cccc(F)c3)[nH]2)cc1 (stereo not drawn)	x	-14	x	x	x	x
Oc1ccc(-c2[nH]ncc2-c2ccc(Cl)cc2)c(O)c1	i	-15	-25	-2	-4	9
O=C(CN1C(=O)NC2(CCCCC2)C1=O)Oc1ccc2ccc(=O)oc2c1	x	26	x	x	x	x
CN1CCN(C(=O)CCNC(=O)Cn2ccc3ccccc3c2=O)CC1	i	10	17	4	-2	2
CCCOc1ccc(NC(=O)OC2CCN(C)CC2)cc1	i	4	-1	-9	-1	15
COc1ccc(-n2c(-c3ccccc3)nc(=S)c3c2CCCC3)cc1	i	19	1	3	77*	6
